# Measurements as given in PubChem BioAssay.
# Calls of active or inactive are those of the source.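 The calls were made as follows, unless noted: active = viability at or under a set limit in both replicates, limit being median viability minus 3 SD (cut at about 48% in these data, passing the limit was not always enough); inconclusive = at or under the limit in just one replicate; inactive = at or above the limit in both replicates.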
# Legend:
# [1] = reducers of endogenous Her2 protein level, primary screen, SKBR3 breast tumor cells, AlphaScreen, ATP viability (AID 461;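 active = Her2 level under about 52% in both replicate screens, with viability over 70% of control, limit read from the data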;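 as to Her2 level: lower value means less Her2 protein in the cells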;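 as to viability: percent of carrier control wells set as 100% viability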); conditions: 18-24 h, measured here: SKBR3 viability, ATP luminescence, at 10 µM
# [2] = molecular target: Receptor tyrosine-protein kinase erbB-2 (Homo sapiens) (UniProt P04626); assay: as above; conditions: 18-24 h, at 10 µM, stronger effect = lower value
# Chain of Receptor tyrosine-protein kinase erbB-2 (Homo sapiens) (P04626 whole entry, looked up): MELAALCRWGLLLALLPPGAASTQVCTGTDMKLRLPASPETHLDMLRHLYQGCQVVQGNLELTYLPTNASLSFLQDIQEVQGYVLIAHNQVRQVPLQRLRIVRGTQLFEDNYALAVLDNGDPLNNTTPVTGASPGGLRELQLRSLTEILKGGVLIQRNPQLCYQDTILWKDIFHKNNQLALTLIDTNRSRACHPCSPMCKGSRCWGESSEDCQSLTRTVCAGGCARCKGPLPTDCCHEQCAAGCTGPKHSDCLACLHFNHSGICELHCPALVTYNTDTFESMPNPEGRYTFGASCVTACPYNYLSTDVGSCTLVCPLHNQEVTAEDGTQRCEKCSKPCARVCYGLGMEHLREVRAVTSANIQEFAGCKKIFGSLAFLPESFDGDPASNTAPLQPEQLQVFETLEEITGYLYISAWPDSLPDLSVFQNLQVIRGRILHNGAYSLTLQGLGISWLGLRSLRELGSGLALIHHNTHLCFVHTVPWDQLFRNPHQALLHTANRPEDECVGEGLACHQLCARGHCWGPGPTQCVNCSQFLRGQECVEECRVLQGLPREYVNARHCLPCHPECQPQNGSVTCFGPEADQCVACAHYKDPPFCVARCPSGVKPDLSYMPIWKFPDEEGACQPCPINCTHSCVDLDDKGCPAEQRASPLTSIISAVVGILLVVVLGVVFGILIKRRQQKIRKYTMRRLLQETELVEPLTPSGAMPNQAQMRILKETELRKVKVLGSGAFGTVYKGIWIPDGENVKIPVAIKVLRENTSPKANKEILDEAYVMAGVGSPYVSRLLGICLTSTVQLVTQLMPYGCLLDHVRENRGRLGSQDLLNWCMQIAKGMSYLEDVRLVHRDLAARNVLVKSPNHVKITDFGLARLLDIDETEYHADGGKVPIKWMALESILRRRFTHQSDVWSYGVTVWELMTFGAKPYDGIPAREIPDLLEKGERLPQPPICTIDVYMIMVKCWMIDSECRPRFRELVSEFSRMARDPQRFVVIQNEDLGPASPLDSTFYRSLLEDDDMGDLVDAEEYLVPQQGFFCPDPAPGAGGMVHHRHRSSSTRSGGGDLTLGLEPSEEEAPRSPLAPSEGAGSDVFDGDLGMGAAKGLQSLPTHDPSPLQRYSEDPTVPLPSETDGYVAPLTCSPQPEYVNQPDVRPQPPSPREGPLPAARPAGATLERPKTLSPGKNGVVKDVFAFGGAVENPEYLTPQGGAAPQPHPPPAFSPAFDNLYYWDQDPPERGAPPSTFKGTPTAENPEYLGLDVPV
# [3] = SK-BR-3 cell growth inhibitors, pilot screen, 24 h, human (AID 572;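 active = viability at or below 10% of carrier control in both of two separate runs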;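 also: compound exposure lasted between 18 and 24 h rather than exactly 24 h; 100% = carrier-treated control wells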); conditions: SK-BR-3 viability, CellTiter-Glo luminescence, at 10 µM, stronger effect = lower value
# [4] = HUVEC growth inhibition – cell-based, human, primary screen (AID 575;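 active = viability at or below 30% in both replicate assays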;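 also: 100% = median of untreated cell wells with 0.1% DMSO on each plate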); conditions: HUVEC proliferation, CellTiter-Glo luminescence, 72 h; at 10 µM; stronger effect = lower value
# How it was run: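 system = HUVEC primary cells | amount = 1250 cells/well | buffer or medium = supplemented EBM, 2% fetal bovine serum | dosing = single-point 10 µM, DMSO 0.1% final | times = 72 h compound incubation | detection = CTG luminescence | read-out = % viability relative to median vehicle-well signal on each plate | control set = vehicle and MePR control wells | format = collagen-coated 384-well format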
# [5] = growth inhibitors of H69AR lung tumor, primary screen, human, duplicate replicates (AID 580); conditions: H69AR lung tumor cells viability, ATP luminescence, 72 h; at 10 µM; stronger effect = lower value;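 also: 100% = mean luminescence of untreated wells and 0% = no signal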
# [6] = reversal of MRP1-mediated doxorubicin resistance, pilot screen, H69AR cells, doxorubicin co-treatment (AID 601;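 active = viability loss from added drug above about 55%, and viability with drug at most 40%, in both replicates, limit read from the data, passing the limit was not always enough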); conditions: CellTiter-Glo, 72 h, at 10 µM; for differential viability (reversal): stronger effect = higher value
# [7] = 384-well plate pilot, post-Golgi transport modulator project, inhibition of yeast transport mutant growth (AID 636; in the data active = inhibition above about 31%); conditions: absorbance 615 nm, about 18 h, stronger effect = higher value
# [8] = growth suppression of yeast trafficking mutant, preliminary HTS, modulators of trafficking downstream of Golgi apparatus project, 1536-format plate, OD 615 nm (AID 637; in the data active = inhibition above about 30%); conditions: yeast transport mutant growth, absorbance 615 nm, 18 h; stronger effect = higher value
# [9] = H69AR cells + 2 uM doxorubicin, measured here: viability with 2 uM doxorubicin, stronger effect = lower value
# [10] = H69AR cells, compound alone cytotoxicity
Structure (SMILES),viability [1] [%],Her2 level [2],viability [3],viability [4],viability [5],differential viability (reversal) ([6]; H69AR cells + 2 uM doxorubicin),"viability [6, 9] [%]","viability [6, 10] [%]",inhibition [7],inhibition [8]
O=C1CN(C(=O)CN2CCCC2)C(c2ccccc2)c2cc(Br)ccc2N1 (stereo not given),94,91% (inactive),94% (inactive),75.8% (inactive),102% (inactive),4.63% (inactive),97.2,102,-4.67% (inactive),1.61% (inactive)
CCN(CC)S(=O)(=O)c1ccc(NC2CCCc3ccccc32)nc1 (stereo not given),71.5,77% (inactive),71.5% (inactive),88.6% (inactive),86% (inactive),0.97% (inactive),85.1,86,-4.46% (inactive),-3.17% (inactive)
Cc1c(=O)n(OCc2ccccn2)c2ccccc2[n+]1[O-],84,76% (inactive),84% (inactive),105% (inactive),94.2% (inactive),8.18% (inactive),86,94.2,-5.92% (inactive),-1.27% (inactive)
Cc1ccc(CN2C(=O)CCC2C(=O)NCC2CCCO2)cc1 (stereo not given),90,81% (inactive),90% (inactive),82.8% (inactive),103% (inactive),5.64% (inactive),97.3,103,-1.45% (inactive),3.55% (inactive)
N#Cc1c(NC(NC(=O)c2ccco2)C(=O)c2ccccc2)sc2c1CCCC2 (stereo not given),86.5,73.5% (inactive),86.5% (inactive),70.7% (inactive),86.4% (inactive),-6.42% (inactive),92.8,86.4,80.4% (active),18% (inactive)
CCN(CC)C(=O)C1CCCN(Cc2ccc(N(C)C)cc2)C1 (stereo not given),90.5,96.5% (inactive),90.5% (inactive),100% (inactive),89.5% (inactive),-3.46% (inactive),93,89.5,-1.82% (inactive),-4.75% (inactive)
COc1ccc(C(=O)N(CCCO)Cc2cc3c(C)ccc(C)c3[nH]c2=O)cc1OC,90.5,95% (inactive),90.5% (inactive),113% (inactive),95.1% (inactive),12.2% (inactive),82.9,95.1,-5.06% (inactive),2.46% (inactive)
Cc1ccc(S(=O)(=O)NCC(=O)N(CC(=O)NC2CCCCC2)Cc2ccco2)cc1,135,100% (inactive),135% (inactive),91% (inactive),93.9% (inactive),2.62% (inactive),91.3,93.9,-5.87% (inactive),4.76% (inactive)
Cc1cc(C)n(C(=O)CNC(=O)C2COc3ccccc3O2)n1 (stereo not given),122,97.5% (inactive),122% (inactive),87.2% (inactive),97.1% (inactive),3.57% (inactive),93.5,97.1,-4.74% (inactive),-1.59% (inactive)
COC(=O)c1[nH]c2cc(OC)ccc2c1NC(=O)CN1CCOCC1,116,90.5% (inactive),116% (inactive),95% (inactive),94.3% (inactive),3.07% (inactive),91.3,94.3,0% (inactive),-4.19% (inactive)
Cc1cc(C)n(-c2nnc(C)n2/N=C/c2ccco2)n1,108,91% (inactive),108% (inactive),93.1% (inactive),96.1% (inactive),5.14% (inactive),91,96.1,-6.27% (inactive),-2.3% (inactive)
O=C(O)CCc1ccc(-c2cccs2)n1CCC(=O)O,108,86.5% (inactive),108% (inactive),107% (inactive),85.8% (inactive),1.25% (inactive),84.6,85.8,-2.24% (inactive),-1.64% (inactive)
O=C(N1CCOCC1)N1CCC(NC(=O)C23CC4CC(CC(C4)C2)C3)CC1,90,88% (inactive),90% (inactive),99.6% (inactive),98.8% (inactive),8.44% (inactive),90.4,98.8,-6% (inactive),4.84% (inactive)
CCCC1C(C#N)=C(N)Oc2n[nH]c(C(C)(C)C)c21 (stereo not given),106,99.5% (inactive),106% (inactive),95.1% (inactive),105% (inactive),11% (inactive),94.4,105,-6.97% (inactive),-7.58% (inactive)
CCCSc1nc2c(c(=O)[nH]c(=O)n2C)n1CCc1ccccc1,89.5,92% (inactive),89.5% (inactive),83.8% (inactive),86.8% (inactive),-9.79% (inactive),96.6,86.8,-7.47% (inactive),7.42% (inactive)
COc1ccc(C2c3c(-c4ccccc4O)n[nH]c3C(=O)N2CCc2ccc(OC)c(OC)c2)cc1 (stereo not given),112,95.5% (inactive),112% (inactive),60.3% (inactive),68.5% (inactive),57.9% (active),10.6,68.5,-2.89% (inactive),6.94% (inactive)
COC(=O)c1c(C)oc2ccc(NS(=O)(=O)c3cccs3)cc12,106,94.5% (inactive),106% (inactive),59% (inactive),78.9% (inactive),-21.9% (inactive),101,78.9,-1.32% (inactive),5.9% (inactive)
CC(=O)Nc1ccc(S(=O)(=O)n2nc(C)cc2C)cc1,105,106% (inactive),105% (inactive),111% (inactive),105% (inactive),5.88% (inactive),98.9,105,-6.45% (inactive),10.3% (inactive)
CCCCSc1nc2c(cnn2-c2ccc(Cl)cc2)c(=O)[nH]1,93,83.5% (inactive),93% (inactive),85.5% (inactive),75.1% (inactive),2.96% (inactive),72.1,75.1,-4.93% (inactive),7.38% (inactive)
COc1ccc(C(=O)N2CCCc3ccccc32)cc1,87.5,94% (inactive),87.5% (inactive),116% (inactive),104% (inactive),11.1% (inactive),93,104,-4% (inactive),5.81% (inactive)
Cn1cnc(S(=O)(=O)NCc2cccs2)c1,102,102% (inactive),102% (inactive),96.5% (inactive),95.5% (inactive),7.67% (inactive),87.8,95.5,0.68% (inactive),-1.9% (inactive)
O=C(C1CCN(S(=O)(=O)c2cccnc2)CC1)N1CCN(c2ccc(Cl)cc2)CC1,84,81% (inactive),84% (inactive),70.2% (inactive),89.7% (inactive),18.8% (inactive),70.9,89.7,-2.11% (inactive),-4.44% (inactive)
CNC(=O)CSc1nnc(-c2cc(C)cc(C)c2)o1,94.5,99% (inactive),94.5% (inactive),93.4% (inactive),108% (inactive),13.4% (inactive),95.1,108,-3.07% (inactive),-3.06% (inactive)
CCOC(=O)C1CCCN(C(=O)c2cc3c(=O)n4cccc(C)c4nc3n2C)C1 (stereo not given),106,77% (inactive),106% (inactive),108% (inactive),94.3% (inactive),5.81% (inactive),88.4,94.3,-7.3% (inactive),2.7% (inactive)
Clc1ccc(Cn2ncc3c(NCc4cccnc4)ncnc32)cc1,77.5,86% (inactive),77.5% (inactive),90.5% (inactive),92% (inactive),-4.09% (inactive),96.1,92,-0.53% (inactive),3.77% (inactive)
Cc1nn(C)c(C)c1CN(C)C(=O)c1cc2nc(-c3ccco3)cc(C(F)(F)F)n2n1,77,94.5% (inactive),77% (inactive),109% (inactive),86.6% (inactive),0.655% (inactive),85.9,86.6,1.67% (inactive),-9.33% (inactive)
